From ChEMBL document CHEMBL1157936, “Synthesis of 7-benzyl-5-(piperidin-1-yl)-6,7,8,9-tetrahydro-3H-pyrazolo[3,4-c][2,7]naphthyridin-1-ylamine and its analogs as bombesin receptor subtype-3 agonists” (Bioorg Med Chem Lett, 2010)

Columns and labels:
[1] = target: T1, Bombesin receptor subtype-3 (Rattus norvegicus) (UniProt Q8K418); assay: Agonist activity at rat BRS3 expressed in HEK293AEQ cells after 10 mins by aequorin bioluminescence assay relative to dY-peptide; format: functional, cell-based; set-up: concentration or dose not given beside the values
T1 sequence (whole entry): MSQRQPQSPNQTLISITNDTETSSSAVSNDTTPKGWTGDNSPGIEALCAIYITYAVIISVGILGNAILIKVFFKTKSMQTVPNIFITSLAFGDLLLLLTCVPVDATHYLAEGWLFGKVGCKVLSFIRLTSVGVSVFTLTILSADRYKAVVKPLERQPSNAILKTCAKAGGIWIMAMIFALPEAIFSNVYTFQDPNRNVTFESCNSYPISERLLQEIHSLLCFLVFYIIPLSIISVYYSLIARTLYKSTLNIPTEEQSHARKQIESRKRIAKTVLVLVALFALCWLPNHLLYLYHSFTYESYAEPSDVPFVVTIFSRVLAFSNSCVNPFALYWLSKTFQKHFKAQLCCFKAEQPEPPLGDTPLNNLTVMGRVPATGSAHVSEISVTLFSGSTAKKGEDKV

[2] = target: T2, Bombesin receptor subtype-3 (Homo sapiens) (UniProt P32247); assay: Agonist activity at human BRS3 expressed in HEK293AEQ cells after 10 mins by aequorin bioluminescence assay relative to dY-peptide; format: functional, cell-based
T2 sequence (whole entry): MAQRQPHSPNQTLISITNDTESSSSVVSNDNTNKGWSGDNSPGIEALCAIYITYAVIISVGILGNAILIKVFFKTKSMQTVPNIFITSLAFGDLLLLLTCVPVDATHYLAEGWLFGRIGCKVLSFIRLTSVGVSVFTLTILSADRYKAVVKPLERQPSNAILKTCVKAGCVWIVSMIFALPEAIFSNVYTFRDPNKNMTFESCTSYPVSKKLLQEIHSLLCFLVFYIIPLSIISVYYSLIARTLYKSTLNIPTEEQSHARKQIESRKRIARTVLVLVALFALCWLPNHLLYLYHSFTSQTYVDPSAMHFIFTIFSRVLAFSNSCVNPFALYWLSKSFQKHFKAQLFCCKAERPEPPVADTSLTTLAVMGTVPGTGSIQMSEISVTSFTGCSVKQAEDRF

[3] = target: T3, Bombesin receptor subtype-3 (Rattus norvegicus, UniProt Q8K418); assay: Agonist activity at rat BRS3 expressed in HEK293AEQ cells after 10 mins by aequorin bioluminescence assay; format: functional, cell-based
T3 sequence (Q8K418 whole entry): T1 sequence (whole entry)

[4] = target: T4, Bombesin receptor subtype-3 (Homo sapiens, UniProt P32247); assay: Agonist activity at human BRS3 expressed in HEK293AEQ cells after 10 mins by aequorin bioluminescence assay; format: functional, cell-based
T4 sequence (P32247 whole entry): T2 sequence (whole entry)

[5] = Drug level in rat brain at 1 mg/kg, iv after 2 hrs; format: ADME, organism-based; set-up: dose 1 mg/kg, route intravenous; conditions: read-out: Drug uptake
Procedure, shortened: (§1)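 Rats received a single 1 mg/kg IV dose. Total drug concentration in brain and the brain/plasma ratio were measured at 0.25, 1 and 2 h post-dose.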

Rattus norvegicus [6] = assay: Antiobesity activity in deit-induced obese rat model assessed as suppression of acute food intake at 10 mg/kg, iv relative to control; format: functional
Procedure, shortened: (§2)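 Acute food intake was measured and expressed as percent suppression versus vehicle-treated rats. Melanotan-II served as the positive control.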

[7] = Ratio of drug level in brain to plasma in rat at 1 mg/kg, iv after 2 hrs; format: ADME, organism-based; set-up: dose 1 mg/kg, route intravenous; conditions: brain and plasma, read-out: BPR; procedure, shortened: as §1
[8] = Ratio of drug level in brain to plasma in rat at 1 mg/kg, iv after 1 hr; format: ADME, organism-based; set-up: dose 1 mg/kg, route intravenous; conditions: brain and plasma, read-out: BPR; procedure, shortened: as §1
Rattus norvegicus [9] = assay: Antiobesity activity in deit-induced obese rat model assessed as suppression of acute food intake at 0.3 mg/kg, iv relative to control; format: functional; procedure, shortened: as §2
[10] = Bioavailability in rat; format: ADME, organism-based; conditions: in vivo
[11] = Clearance in rat; format: ADME, organism-based; conditions: in vivo
[12] = Drug level in rat brain at 1 mg/kg, iv after 0.25 hrs; format: ADME, organism-based; set-up: dose 1 mg/kg, route intravenous; conditions: read-out: Drug uptake; procedure, shortened: as §1
[13] = Ratio of drug level in brain to plasma in rat at 1 mg/kg, iv after 0.25 hr; format: ADME, organism-based; set-up: dose 1 mg/kg, route intravenous; conditions: brain and plasma, read-out: BPR; procedure, shortened: as §1
[14] = Drug level in rat brain at 1 mg/kg, iv after 1 hr; format: ADME, organism-based; set-up: dose 1 mg/kg, route intravenous; conditions: read-out: Drug uptake; procedure, shortened: as §1
[15] = Half life in rat; format: ADME, organism-based; conditions: in vivo

| Compound | Activity [1] | Activity [2] | EC50 [3] | EC50 [4] | further results |
| --- | --- | --- | --- | --- | --- |
| Nc1n[nH]c2nc(N3CCCC3)c3c(c12)CCN(Cc1ccccc1)C3 | 99% | 12% | 0.965 µM | 10 µM | – |
| CC(C)(C)CNc1n[nH]c2nc(N3CCCCC3)c3c(c12)CCN(Cc1ccccc1)C3 | 94% | 29% | 0.68 µM | 4.15 µM | – |
| CN(C)c1nc2[nH]nc(N)c2c2c1CN(Cc1ccccc1)CC2 | 59% | 0.9% | 8.95 µM | 10 µM | – |
| Nc1n[nH]c2nc(NC3CCCCC3)c3c(c12)CCN(Cc1ccccc1)C3 | 50% | 1% | 10 µM | 10 µM | – |
| O=C(Nc1n[nH]c2nc(N3CCCCC3)c3c(c12)CCN(Cc1ccccc1)C3)C1CCCC1 | 99% | 61% | 0.413 µM | 0.704 µM | – |
| Nc1n[nH]c2nc(N3CCCCCCC3)c3c(c12)CCN(Cc1ccccc1)C3 | 51% | 3.7% | 10 µM | 10 µM | – |
| Nc1n[nH]c2nc(N3CCC(F)CC3)c3c(c12)CCN(Cc1ccccc1)C3 | 96% | 10% | 0.481 µM | 10 µM | – |
| Cn1nc(N)c2c3c(c(N4CCCCC4)nc21)CN(Cc1ccccc1)CC3 | 73% | 7.6% | 6.06 µM | 10 µM | – |
| CC(C)CN1CCc2c(c(N3CCCCC3)nc3[nH]nc(N)c23)C1 | 61% | 10% | 10 µM | 10 µM | – |
| Nc1n[nH]c2nc(N3CCCCC3)c3c(c12)CCN(CC1CCCCC1)C3 | 49% | 12% | 10 µM | 10 µM | – |
| CC(=O)n1nc(N)c2c3c(c(N4CCCCC4)nc21)CN(Cc1ccccc1)CC3 | 108% | 20% | 0.759 µM | 10 µM | – |
| Nc1n[nH]c2nc(N3CCCCC3)c3c(c12)CCN(Cc1ccc(F)cc1)C3 | 64% | 1.7% | 3.86 µM | 10 µM | – |
| CC(C)(C)CN1CCc2c(c(N3CCCCC3)nc3[nH]nc(N)c23)C1 | 91% | 22% | 1.06 µM | 10 µM | – |
| CCNc1n[nH]c2nc(N3CCCCC3)c3c(c12)CCN(Cc1ccccc1)C3 | 105% | 53% | 0.471 µM | 10 µM | – |
| CC(C)(C)C(=O)Nc1n[nH]c2nc(N3CCCCC3)c3c(c12)CCN(Cc1ccccc1)C3 | 105% | 37% | 0.063 µM | 1.54 µM | – |
| Nc1n[nH]c2nc(N3CCOCC3)c3c(c12)CCN(Cc1ccccc1)C3 | 82% | 1.3% | 3.56 µM | 10 µM | – |
| Nc1n[nH]c2nc(N3CCCCCC3)c3c(c12)CCN(Cc1ccccc1)C3 | 100% | 9% | 1.44 µM | 10 µM | – |
| Nc1n[nH]c2nc(N3CCCCC3)c3c(c12)CCN(C(=O)c1ccc(F)cc1)C3 | – | – | > 10 µM | > 10 µM | – |

| Compound | Activity [1] | Activity [2] | EC50 [3] | EC50 [4] | further results |
| --- | --- | --- | --- | --- | --- |
| CCC(=O)Nc1n[nH]c2nc(N3CCCCC3)c3c(c12)CCN(Cc1ccccc1)C3 | 103% | 19% | 0.123 µM | 3.47 µM | – |
| Nc1n[nH]c2nc(N3CCCCC3)c3c(c12)CCN(Cc1ccccc1)C3 | 105% | 60% | 0.38 µM | 4.52 µM | concentration at 2 h [5]: 140 nM; Activity (Rattus norvegicus [6]): 31.6%; Kp at 2 h [7]: 3.4; Kp at 1 h [8]: 3.2; Activity (Rattus norvegicus [9]): 43.6%; bioavailability [10]: 5.7%; clearance [11]: 45 mL/min/kg; concentration at 0.25 h [12]: 1210 nM; Kp at 0.25 h [13]: 4.4; concentration at 1 h [14]: 390 nM; half-life [15]: 43.8 min |
| Nc1n[nH]c2nc(N3CCNCC3)c3c(c12)CCN(Cc1ccccc1)C3 | 31% | 0.1% | 10 µM | 10 µM | – |
| COc1ccc(CN2CCc3c(c(N4CCCCC4)nc4[nH]nc(N)c34)C2)cc1 | 8% | 0.55% | 10 µM | 10 µM | – |
| CC(C)(C)CC(=O)Nc1n[nH]c2nc(N3CCCCC3)c3c(c12)CCN(Cc1ccccc1)C3 | 93% | 52% | 0.433 µM | 1.23 µM | – |
| CC(C)C(=O)Nc1n[nH]c2nc(N3CCCCC3)c3c(c12)CCN(Cc1ccccc1)C3 | 102% | 37% | 0.099 µM | 4.76 µM | – |
| CN1CCN(c2nc3[nH]nc(N)c3c3c2CN(Cc2ccccc2)CC3)CC1 | 21% | 0.2% | 10 µM | 10 µM | – |
| CCC(C)(C)C(=O)Nc1n[nH]c2nc(N3CCCCC3)c3c(c12)CCN(Cc1ccccc1)C3 | 96% | 78% | 0.212 µM | 0.543 µM | – |
| Nc1n[nH]c2nc(N3CCCCC3)c3c(c12)CCN(Cc1ccccn1)C3 | 94% | 46% | 0.346 µM | 6.78 µM | – |
| Nc1n[nH]c2nc(N3CCCCC3)c3c(c12)CCNC3 | 15% | 0.3% | > 10 µM | > 10 µM | – |
| Nc1n[nH]c2nc(N3CCCCC3)c3c(c12)CCN(Cc1ccccc1Cl)C3 | 121% | 67% | 0.342 µM | 5.57 µM | – |
| CC(C)Nc1nc2[nH]nc(N)c2c2c1CN(Cc1ccccc1)CC2 | 55% | 1.8% | 7.65 µM | 10 µM | – |
| Nc1n[nH]c2nc(N3CCCCC3)c3c(c12)CCN(Cc1ccc2c(c1)OCO2)C3 | 94% | 1.6% | 0.402 µM | 10 µM | – |
| CC1CCN(c2nc3[nH]nc(N)c3c3c2CN(Cc2ccccc2)CC3)CC1 | 96% | 6.8% | 0.854 µM | 10 µM | – |
| Nc1n[nH]c2nc(Nc3ccccc3)c3c(c12)CCN(Cc1ccccc1)C3 | 60% | 1.5% | 10 µM | 10 µM | – |
| CC(=O)Nc1n[nH]c2nc(N3CCCCC3)c3c(c12)CCN(Cc1ccccc1)C3 | 94% | 31% | 0.129 µM | 3.16 µM | – |
| Nc1n[nH]c2nc(N3CCCCC3)c3c(c12)CCN(Cc1cccc(C(F)(F)F)c1)C3 | 38% | 0.3% | 10 µM | 10 µM | – |
| Nc1n[nH]c2nc(N3CCCCC3)c3c(c12)CCN(CCc1ccccc1)C3 | 51% | 3.3% | 7.91 µM | 10 µM | – |
